High-throughput results deposited in PubChem BioAssay by several laboratories.
TAAR1 antagonist = human TAAR1 antagonists, primary screen, Fluo-8 calcium fluorescence, CHO RD-HGA16 cells; Trace amine-associated receptor 1 (Homo sapiens), Q96RJ0; 360,000 tested, 1.5% active; antagonist; inhibition, % at 3 µM;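 active = inhibition above a per-plate cutoff, the mean inhibition of test compounds on that plate plus 3 SD, cut at about 49% in these data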
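Assay system: RD-HGA16 CHO cells with stable hTAAR1 and Gα16 / Reagent: EC80 β-phenethylamine stimulus / Doses: 3 µM, single point / Timing: dye loading 75 min at 37 °C, then 30 min room temperature / Measured by: Fluo-8 intracellular calcium dye fluorescence, real-time kinetic reads / Controls: vehicle wells and EC80 agonist wells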
NTR1 agonist = agonists of human NTR1, primary screen, imaging, U2OS cells, beta-arrestin-GFP, high content. Neurotensin receptor type 1 (Homo sapiens), P30989. NTR1-U2OS beta-arrestin-GFP spot imaging, agonist mode. activation, % at 20 µM. 330,000 tested, 0.17% active. AID 493036, 2011;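 active = activation at or above 40% of the spot to cytoplasm intensity ratio, with at least 20 cells analyzed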
Target sequence (P30989 whole entry, looked up): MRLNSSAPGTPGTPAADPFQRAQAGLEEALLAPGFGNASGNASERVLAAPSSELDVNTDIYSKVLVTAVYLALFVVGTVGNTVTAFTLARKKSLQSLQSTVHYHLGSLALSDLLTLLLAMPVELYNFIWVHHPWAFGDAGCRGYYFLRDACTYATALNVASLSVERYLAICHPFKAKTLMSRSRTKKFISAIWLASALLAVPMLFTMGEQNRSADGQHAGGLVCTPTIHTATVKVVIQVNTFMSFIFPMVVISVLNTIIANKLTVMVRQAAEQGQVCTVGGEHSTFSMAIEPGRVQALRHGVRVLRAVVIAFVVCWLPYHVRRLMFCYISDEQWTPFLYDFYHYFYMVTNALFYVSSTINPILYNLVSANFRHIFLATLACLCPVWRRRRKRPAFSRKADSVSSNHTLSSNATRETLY
TAAR1 ag = human TAAR1 agonists, primary screen, Fluo-8 calcium fluorescence, CHO RD-HGA16 cells. vehicle wells 0%, saturating PEA agonist 100%. 360,000 tested, 0.99% active. AID 624467, 2012. activation, % at 3 µM;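 active = activation above the mean activation of all test compounds in the run plus 3 SD, cut at about 38% in these data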
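System: CHO-derived RD-HGA16 cells with stable Gα16 and human TAAR1. Times: 17-24 h plating, Fluo-8 75 min 37 °C, 30 min RT. Measured by: calcium-sensitive Fluo-8 signal, excitation 470-495, emission 515-575 nm. Read-out basis: % activation relative to PEA EC100 response. Control set: DMSO and PEA EC100. Repeats: no replicates (n 1).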
OX1R antag-1 = OX1R (HCRTR1) antagonists, primary screen, fluorescence, CHO/OX1R cells, Fluo-8 calcium, orexin A; Fluo-8 calcium fluorescence; inhibition, % at 5 µM; 330,000 tested, 0.43% active; AID 434989, 2010; Orexin/Hypocretin receptor type 1 (Homo sapiens), O43613;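 active = inhibition above its plate's threshold, mean inhibition of all tested compounds on the plate plus 3 SD, cut at about 37% in these data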
OX1R antag-2 = antagonists of human orexin 1 receptor (OX1R); OX1R-expressing cells, FRET antagonist read-out; 330,000 tested, 1.8% active; Orexin/Hypocretin receptor type 1 (Homo sapiens), O43613; inhibition, % at 6.6 µM; in the data active = inhibition mostly above about 38%, no sharp cut-off; inactive = mostly below about 40%
CHO parental Ca = ATP-evoked calcium signal inhibitors, parental CHO, primary screen, counter-screen for OX1R antagonist project, cell-based, fluorescence, Fluo-8 calcium dye; parental CHO-K1, ATP-induced calcium, Fluo-8 fluorescence; inhibition, % at 5.6 µM; 330,000 tested, 0.63% active; AID 463079, 2010;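 active = inhibition above that plate's mean sample inhibition plus 3 SD, cut at about 26% in these data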
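Material – parental CHO cells · Reagent – ATP stimulus · Compound – single nominal dose of 5.6 µM per compound · Detection – Fluo-8 fluorescence · Read-out basis – percent inhibition of calcium signal · Controls – ATP-challenged DMSO wells low, unchallenged DMSO wells high · Repeats – no replicates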
Numbers stand for hits. This is a sample that favours compounds with a hit; in the whole collection about 4% have one here.

Cc1cc(SCC(=O)NCCC2=CCCCC2)nc2ccccc12 was read as TAAR1 antagonist inactive, NTR1 agonist inactive, TAAR1 ag inactive, OX1R antag-1 inactive, OX1R antag-2 inactive and CHO parental Ca inactive.
`Cc1csc(NC(=O)c2cc([N+](=O)[O-])cc([N+](=O)[O-])c2)n1` gave TAAR1 antagonist inactive, NTR1 agonist inactive, TAAR1 ag inactive, OX1R antag-1 inactive, OX1R antag-2 64 and CHO parental Ca inactive.
Screening COc1ccc(CC(=O)Nc2ccc(OC)nc2)cc1 returned TAAR1 antagonist inactive, NTR1 agonist inactive, TAAR1 ag inactive, OX1R antag-1 inactive, OX1R antag-2 inactive and CHO parental Ca inactive.
Screening CC(C)Cc1ccc(C(C)C(=O)OCC(=O)c2c[nH]c3ccccc23)cc1 (stereo not given) returned TAAR1 antagonist inactive, NTR1 agonist inactive, TAAR1 ag 54.5, OX1R antag-1 38.7, OX1R antag-2 inactive and CHO parental Ca 75.1.
Screening C/C(=C1/C(=O)N(c2ccc([N+](=O)[O-])cc2)N=C1c1ccccc1)N(C)C returned NTR1 agonist inactive, OX1R antag-1 inactive, OX1R antag-2 42 and CHO parental Ca inactive.
For COc1ccccc1NNC(=O)c1cc(C(C)(C)C)nn1Cc1ccccc1 the results were TAAR1 antagonist 49, NTR1 agonist inactive, TAAR1 ag inactive, OX1R antag-1 inactive, OX1R antag-2 inactive and CHO parental Ca inactive.
CC1CCCCN1C(=O)CCS(=O)(=O)c1cccc2nonc12 (stereo not given) was read as TAAR1 antagonist inactive, NTR1 agonist inactive, TAAR1 ag inactive, OX1R antag-1 inactive, OX1R antag-2 71 and CHO parental Ca inactive.
COc1cccc(-c2cnc3c(NC=O)cc(-c4cccc(NC(C)=O)c4)cn23)c1 was read as TAAR1 antagonist 55 and TAAR1 ag inactive.
For O=C(Nc1ccc(O)cc1)c1ccc(NC(=O)c2cccs2)cc1 the results were TAAR1 antagonist inactive, NTR1 agonist inactive, TAAR1 ag inactive, OX1R antag-1 inactive, OX1R antag-2 inactive and CHO parental Ca inactive.
CCOc1ccc(N(C)S(=O)(=O)c2cc(-c3cc(C)no3)ccc2C)cc1 was read as TAAR1 antagonist 65, NTR1 agonist inactive, TAAR1 ag inactive, OX1R antag-1 inactive, OX1R antag-2 inactive and CHO parental Ca inactive.
For O=C(c1nn2c(C(F)(F)F)cc(-c3ccccc3)nc2c1Cl)N1CCOCC1 the results were TAAR1 antagonist inactive, NTR1 agonist inactive, TAAR1 ag inactive, OX1R antag-1 inactive, OX1R antag-2 inactive and CHO parental Ca inactive.
For COCCN=C1Sc2ccccc2[C@@H]2C[C@H]3[C@H](CON3C)CN12 the results were TAAR1 antagonist inactive and TAAR1 ag inactive.
Screening O=C(O)c1ccccc1Nc1cc(Cl)c2nonc2c1[N+](=O)[O-] returned TAAR1 antagonist inactive, NTR1 agonist inactive, TAAR1 ag inactive, OX1R antag-1 inactive, OX1R antag-2 61 and CHO parental Ca inactive.
Cc1ccc(S(=O)(=O)N2[C@@H](c3cccc(Cl)c3)C(C(=O)O)=CC[C@H]2c2ccc(Cl)cc2)cc1 was read as TAAR1 antagonist 52, NTR1 agonist inactive, TAAR1 ag inactive, OX1R antag-1 inactive, OX1R antag-2 74 and CHO parental Ca inactive.
Cn1c(CO)cnc1SCc1ccc([N+](=O)[O-])cc1 was read as TAAR1 antagonist inactive, NTR1 agonist inactive, TAAR1 ag inactive, OX1R antag-1 inactive, OX1R antag-2 73 and CHO parental Ca inactive.
Screening CCN(CC)C(=O)C1=C(C)N(CCCN2CCCC2=O)C(=O)C(CC(=O)NCCc2ccccn2)C1 (stereo not given) returned TAAR1 antagonist inactive and TAAR1 ag inactive.
For C[C@H]1CN(C(=O)OC(C)(C)C)CCN1c1ccc(N2CC[C@H](O)C2)c(C#N)c1 the results were TAAR1 antagonist inactive and TAAR1 ag inactive.
